High-throughput results deposited in PubChem BioAssay by Sanford-Burnham Center for Chemical Genomics.
Apaf1 inhib = inhibitors of human Apaf-1 apoptosome; O14727; reconstituted apoptosome caspase-3 activity, DEVD-Rh110 fluorescence; inhibition, % at 20 µM; 330,000 compounds, 0.71% hits; AID 489030; active = inhibition of at least 40% at 20 µM;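 also: plate controls were DMSO wells for no effect and DEVD-CHO caspase inhibitor wells for full effect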
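Material: cell-free apoptosome with Apaf-1, procaspase-3 and caspase-9; Buffer or medium: Hepes pH 7.5 with detergent and BSA; Reagent: cytochrome c trigger plus (Z-DEVD)2-Rh110 caspase-3 substrate; Times: compound with Apaf-1, dATP, procaspase-3 30 min, then 50 min reaction, room temperature; Technique: Rh110 fluorescence intensity.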
CHOP UPR activ = apoptotic UPR (CHOP) activation | activation, % at 10 µM | 330,000 compounds, 0.34% hits | CHO-CHOP luciferase reporter, luminescence; percent of tunicamycin response over DMSO baseline;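 active = at 10 µM dose, activation of 40% or more, normalized to positive control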;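 also: 100% = tunicamycin at 10 µg/mL and 0% = DMSO alone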
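Test system: CHO CHOP reporter cells. Input: 500 CHO-CHOP cells per well. Medium: F12 with 10% FBS. Technique: luciferase luminescence. Measure: percent activation relative to tunicamycin control. Dosing: 10 µM compound, 0.5% DMSO. Timing: 16-18 h cell attachment, then 6 h compound exposure, 37 °C.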
UPR XBP1 act = activators of adaptive arm of unfolded protein response (XBP1). activation, % at 20 µM. CHO-XBP1 luciferase reporter, IRE1-XBP1 UPR activation, luminescence; percent of tunicamycin response, DMSO as zero. AID 463104. 330,000 compounds, 0.33% hits;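 active = versus positive control, 20 µM dose yields 30% or more activation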;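 also: 100% = tunicamycin at 10 µg/mL and 0% = DMSO only wells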
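Assay system: IRE1-XBP1 luciferase reporter CHO line. Input: 1000 cells/well. Buffer or medium: F12 with 10% serum. Doses: 20 µM, 1% DMSO. Times: overnight seeding at 37 °C, 6 h compound treatment at 37 °C. Technique: Steady-Glo luciferase glow luminescence, 10 min after reagent addition.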
Mdm2 MdmX PPI = disrupts the human Mdm2-MdmX interaction. 330,000 compounds, 3% hits. inhibition, % at 8 µM. SaOS-2 split-luciferase Mdm2/MdmX complementation, luminescence. O15151+Q00987. AID 485346;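 active = inhibition of at least 50% at 8 µM in the primary screen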
UBC13 inh = inhibitors of human UBC13 polyubiquitin chain formation | inhibition, % at 20 µM | P61088 | TR-FRET | 330,000 compounds, 0.47% hits; in the data active = inhibition above about 45%, passing the limit was not always enough
Mdm2-MdmX conf = human Mdm2/MdmX binding inhibition, confirmed; shares compounds with Mdm2 MdmX PPI; luminescent assay; inhibition, % at 8 µM; 10,000 compounds, 55% hits; AID 489028; in the data active = inhibition above about 40%
Full FLuc ctr = full-length luciferase inhibition in Mdm2/MdmX counter-screen. inhibition, % at 8 µM. shares compounds with Mdm2 MdmX PPI. 6,200 compounds, 77% hits. AID 504607. SaOS-2 full-length luciferase counterscreen, luminescence;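 active = mean inhibition at 8 µM reaching about 37%, which flags the compound as non-specific, limit read from the data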;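 also: p53-null SaOS-2 cells with luciferase driven by a doxycycline-inducible promoter; compound on cells about two nights before reading with doxycycline added after day one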
Numbers without * were called inactive; i = inactive; nt = no result shown. Hits are enriched below; roughly 4.1% of the tested compounds scored in any of these assays.

SMILES	Apaf1 inhib	CHOP UPR activ	UPR XBP1 act	Mdm2 MdmX PPI	UBC13 inh	Mdm2-MdmX conf	Full FLuc ctr
Cc1cc(=O)oc2cc(OCC(=O)c3ccc4c(c3)NC(=O)CO4)ccc12	1	2	-2	65*	7	54*	109*
COc1ccc(-n2c(SCC(N)=O)nc3sc4c(c3c2=O)CCC4)cc1	-14	-2	-2	8	4	nt	nt
NN(CCO)C(=S)Nc1ccc(Cl)cc1	-4	1	-1	6	8	nt	nt
CCN(C[C@H]1N[C@@](CC)(C(=O)OC)[C@H]2C(=O)N(Cc3ccccc3)C(=O)[C@@H]12)C(=O)Nc1ccc(Cl)cc1	11	2	-3	60*	8	62*	58*
COc1ccc(C(C)=O)cc1CSc1nnc(-c2ccc(Cl)cc2)n1-c1ccccc1	14	3	1	63*	0	49*	26
CCc1ccc(-n2c(=O)c3c(C)c(C(=O)N(C)C)sc3n(CC(=O)NCc3ccco3)c2=O)cc1	-20	1	0	12	5	nt	nt
COC(=O)N1C(=O)[C@@](c2ccccc2)(C2CCCCC2)N1C(=O)OC	16	2	-3	66*	4	45*	49*
COc1ccccc1C1(O)C(=O)Nc2ccc(C)cc21 (configuration not stated)	-4	-1	-2	32	5	nt	nt
COc1ccc(C2=NN(C(=O)CCC(=O)O)C(c3ccccc3F)C2)cc1 (configuration not stated)	-3	3	1	13	1	nt	nt
COc1ccc2c(c1OC)C(=O)N1c3ccccc3C(=O)N(c3ccccc3F)C21 (configuration not stated)	3	-1	0	66*	4	60*	76*
COc1ccc(NC(=O)c2ccc3c(c2)NC(=O)CS3)cc1S(=O)(=O)Nc1ccc(Br)cc1	14	3	0	69*	-2	77*	44*
COc1ccc2cc(C(N)=O)/c(=N\NC(=O)c3ccccc3)oc2c1	7	-1	-11	45	-4	nt	nt
CCOc1ccc(-c2cc(C(=O)NCCCN3CCCC3)c3ccccc3n2)cc1	16	2	-2	16	24	nt	nt
N/C(Cc1ccc(Cl)cc1)=N\OC(=O)c1ccc2ccccc2c1	-2	2	3	99*	6	6	nt
CCN(C[C@H]1N[C@@](CC)(C(=O)OC)[C@H]2C(=O)N(C)C(=O)[C@@H]12)C(=O)Nc1ccc(Cl)cc1	-1	3	-3	19	2	nt	nt
Cc1nn(CCCC(=O)Nc2cc(Oc3ccc(F)cc3)cc([N+](=O)[O-])c2)c(C)c1[N+](=O)[O-]	-3	2	-2	44	11	nt	nt
Cc1ccc(NC(=O)c2cccc3c2C(=O)N(C2CCCCC2)C3)c(C)c1	8	-1	2	-9	-22	nt	nt
OCCN1CCN(c2nc(-c3ccccc3)nc3c2oc2ccccc23)CC1	5	0	-1	54*	4	38	54*
COc1ccc(-n2ncc3c(N(C)C4CCCCC4)ncnc32)cc1	21	-9	-9	88*	23	92*	102*
C(=N\Nc1nc2ccccc2s1)/c1ccccn1	4	-10	-9	94*	-20	95*	48*
CCOC(=O)C1CCN(C(=O)c2ccc(C)o2)CC1	-9	6	-3	-9	5	nt	nt
COc1ccc(N=Nc2cc(C)c(O)c(CN3CCCCC3)c2)cc1	5	1	0	-35	-31	nt	nt
Cc1ccc(/C=C/c2onc(C)c2S(=O)(=O)N2CCC(C(=O)N3CCCCC3)CC2)cc1	29	1	4	44	4	nt	nt
Cn1c(=O)cc(SCC(=O)NCc2ccc(F)cc2)c2ccccc21	-5	-1	-1	33	14	nt	nt
COc1ccc(OC)c(-c2cc(C(=O)Nc3ccc(F)cc3F)no2)c1	-6	0	2	58*	8	14	nt
SMILES	Apaf1 inhib	CHOP UPR activ	UPR XBP1 act	Mdm2 MdmX PPI	UBC13 inh	Mdm2-MdmX conf	Full FLuc ctr
COc1cccc(C(=O)NCc2nnc(SCC(=O)Nc3nccs3)n2-c2cccc(C)c2)c1	11	-1	-3	2	-8	nt	nt
CN(C)CCN(C(=O)/C=C/c1cccs1)c1nc2ccc(F)cc2s1	4	5	-1	59*	16	43*	56*
O=c1cc(O)c2sc(Nc3ccc(F)c(Cl)c3)nc2[nH]1	3	1	-1	60*	-19	45*	63*
CC(C)COCc1ccc(O)c2ncccc12	-1	28	11	59*	-11	44*	52*
Cc1cc(/C=C2\SC(=S)N(C)C2=O)c(C)n1-c1ccccc1O	-3	2	5	86*	-54	90*	108*
CC(=O)c1c(C)[nH]c(C(=O)Nc2cccc(S(=O)(=O)N(C)C)c2)c1C	-5	3	-1	38	0	nt	nt
CC(C)CC1NC(=S)N(Cc2ccccc2)C1=O (configuration not stated)	-11	1	0	87*	-1	82*	53*
O=C(/C=C/c1ccc(Cl)cc1)NCc1cccs1	3	3	1	-67	-5	nt	nt
CC1(C)C[C@H]2C3=CCC4[C@@]5(C)CC[C@H](O)[C@](C)(CO)C5CC[C@@]4(C)[C@]3(C)CC[C@@]2(C)[C@H](O)[C@@H]1O (some centres not stated)	1	1	4	87*	-28	57*	60*
O=C(Cc1ccc(N2CCNC2=O)cc1)N1CCCC(Nc2cccc(F)c2)C1 (configuration not stated)	2	3	4	60*	0	60*	62*
COc1ccc(Cc2[nH]n3c(=O)cc(C(C)C)nc3c2-c2ccccc2)cc1	6	6	-1	62*	5	62*	40*
O=C(Nc1ccc(Cl)c(Cl)c1)c1ccc(Cl)c(Cl)c1	5	5	3	12	-1	nt	nt
CN1C(=O)/C(=C/c2ccc(C(=O)Nc3ccc(O)cc3C(=O)O)cc2)SC1=S	35	0	-3	19	-38	nt	nt
CC1=C(/C=C/C(C)=C/C=C/C(C)=C\C(=O)O)C(C)(C)CCC1	3	4	-6	60*	-35	49*	45*
CCc1cc(=O)oc2c3c(cc(OCC(=O)NCCCOC)c12)OC(C)(C)CC3	-4	0	-1	-23	19	nt	nt
O=C(CCN1C(=O)/C(=C\c2ccccc2Cl)SC1=S)N1CCN(c2ccccc2)CC1	14	3	-1	98*	-17	80*	42*
COc1ccc2oc(=Nc3ccccc3)c(-c3nc4ccccc4[nH]3)cc2c1	-13	17	17	88*	-8	-84	nt
O=C(CN1C(=O)/C(=C/c2cccc(Br)c2)SC1=S)N1CCCC1	19	1	-4	62*	-7	76*	63*
CC(NC(=O)c1cc(-c2ccc(Br)cc2)on1)c1ccccc1 (configuration not stated)	-11	2	3	54*	-2	8	nt
COc1ccc(N(CC(=O)NCc2ccccc2OC)S(=O)(=O)c2ccc(C)cc2)cc1Cl	8	0	-4	20	4	nt	nt
COc1c2c(cc3ccc(=O)oc13)CCO2	1	0	-5	-11	4	nt	nt
